Most compounds without a hit are left out; they make up all but 2.2% or so of the library.
ARFGAP1 inh: inhibits rat ARF GTPase activating protein 1; Arfgap1-stimulated ARF1 GTP hydrolysis, GDP FP detection; inhibition, % at 16.5 µM; actives 0.26% (n = 360,000); AID 651572;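 active = inhibition above a per-plate limit, mean inhibition of low control wells plus 3 SD, cut at about 25% in these data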
Target sequence (Q62848 1-136 limits assumed): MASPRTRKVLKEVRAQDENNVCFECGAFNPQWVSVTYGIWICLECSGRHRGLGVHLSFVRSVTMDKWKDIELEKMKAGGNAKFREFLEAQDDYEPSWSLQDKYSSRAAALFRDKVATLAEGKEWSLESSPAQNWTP
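Material: rat Arfgap1 catalytic domain, aa 1-136; also added: human ARF1(Δ1-17)-GTP substrate; compound dosing: one concentration, 16.5 µM, DMSO 1.26%; incubation: GTP hydrolysis reaction 2 h at 25 °C; measured by: Tracer-displacement fluorescence polarization with EDTA stop, 620/688 nm; evaluation: % inhibition from polarization; repeats: one replicate per compound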
NRP1-CendR mod: NRP-1/CendR interaction modulation. O14786. FAM-RPARPAR peptide binding to NRP-1, fluorescence polarization. inhibition, % at 25 µM. actives 0.85% (n = 360,000);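 active = inhibition or corrected inhibition above about 18%, plus a signal ratio from 0.5 to 1.5, limit read from the data, passing the limit was not always enough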
ASAP1 GAP inh: inhibitors of human ASAP1 ArfGAP activity. Q9ULH1. ASAP1-stimulated ARF1 GTP hydrolysis, GDP FP detection. inhibition, % at 16.5 µM. actives 0.19% (n = 360,000); in the data active = inhibition above about 25%
Exocytosis inh: blocks lytic granule exocytosis. TALL-104 LAMP-1 surface exposure, flow cytometry; cells stimulated with thapsigargin and PMA. inhibition, % at 10 µM. actives 0.66% (n = 360,000). AID 651702;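 active = inhibition above about 55%, limit read from the data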
V-ATPase pH: alters yeast V-ATPase proton transport; S. cerevisiae, pHLuorin cytosolic pH fluorescence; response, % at 10 µM; actives 0.37% (n = 350,000); AID 504577; in the data active = response mostly above about 7.3%, no sharp cut-off; inactive = mostly below about 5.4%; note: actives read high
A number is an active result; . = inactive; / = no result given.

SMILES	ARFGAP1 inh	NRP1-CendR mod	ASAP1 GAP inh	Exocytosis inh	V-ATPase pH
Cc1cc(C)cc(NC(=O)C(C)N2C(=O)c3ccccc3C2=O)c1 (configuration not stated)	.	.	.	.	.
COC(=O)c1c(NC(=O)CCl)sc(C(=O)N2CCOCC2)c1C	.	.	.	.	.
C[C@H](NC(=O)CCC1CCC(=O)N1)c1ccccc1 (some centres not stated)	.	19.1	.	.	.
O=C(c1cc(-c2cccnc2)nc2ccccc12)N1CCN(S(=O)(=O)c2ccc(Cl)s2)CC1	.	.	.	.	.
COc1cc2c(c(OC)c1O)C(=O)CO2	.	.	.	.	.
O=C(NCc1cccnc1)[C@@H]1CC=C[C@@H]2CCN(Cc3ccccc3)C(=O)[C@@H]21	.	32	.	.	.
CCn1c(=O)n(CC)c2cc(N3CCCC3)c(NC(=O)c3ccccc3C)cc21	.	27	.	.	.
CCc1nc(Nc2cc(OC)ccc2OC)c2oc3ccccc3c2n1	.	25	.	.	.
C=CCOc1c(CNc2nccs2)cccc1OCC	.	.	.	.	.
CC(O)C(NC=C1C(=O)OC(C)(C)OC1=O)C(=O)O (configuration not stated)	.	29	.	.	.
O=[N+]([O-])c1cc2no[n+]([O-])c2cc1N1CCCCC1	.	.	.	.	42.1
CC(C)C[C@@H](COc1ccccc1)N1CCN(CCc2ccccc2)CCC1=O	.	36	.	.	.
O=C(C#Cc1ccccc1)c1ccccc1	.	.	.	.	.
Cc1sc2ncn(CC(=O)N3CCCC(C)C3)c(=O)c2c1S(=O)(=O)N1CCCCC1 (configuration not stated)	.	.	.	.	.
CC1CCCN(S(=O)(=O)c2coc(C(N)=O)c2)C1 (configuration not stated)	.	.	.	.	.
O=C(CSc1ccc([N+](=O)[O-])cc1)NCC1CCCCC1	.	26	.	.	.
COC(=O)c1[nH]c2cc(OC)ccc2c1NC(=O)c1ccc2c(c1)OCO2	.	21	.	.	.
NC(=O)c1ccc(N=Cc2ccc([N+](=O)[O-])s2)cc1	.	.	.	.	112.7
COc1ccc2c(c1)[C@@H](NC(=O)c1ccncc1)[C@H](C)[C@H]2c1ccccc1	.	/	.	/	/
CC(CNC(=O)[C@@H](Cc1ccccc1)NC(=O)[C@H]1O[C@@H](n2ccc(=O)[nH]c2=O)[C@H](O)[C@@H]1O)c1ccccc1 (some centres not stated)	.	/	.	/	/
CC(C)n1c(O)c(N=NC(=O)CNC(=O)CCc2ccccc2)c2ccccc21	.	.	.	.	.
O=C1C2C3C=CC(C3=C3CCCCC3)C2C(=O)N1c1ccccc1 (configuration not stated)	.	.	.	80	.
O=c1c2c([N+](=O)[O-])cc([N+](=O)[O-])cc2sn1-c1ccc(Br)cc1	/	.	/	91.9	.
Cc1ccc(C)c(OCC(=O)N/N=C\c2cccn2C)c1	.	35	.	.	.
O=C(c1coc2ccc(O)cc12)C1CC1	.	19	.	.	.
SMILES	ARFGAP1 inh	NRP1-CendR mod	ASAP1 GAP inh	Exocytosis inh	V-ATPase pH
CCCCNC(=O)C1CCN(Cc2ccc(OCc3ccccc3)cc2)CC1	.	.	.	.	.
Cc1cc(C)cc(OCCNC(=O)C(C)N2C(=O)c3ccccc3C2=O)c1 (configuration not stated)	.	22	.	.	.
Cc1ccc(Cl)cc1NC(=O)COC(=O)CN1C(=O)C2CCCCC2C1=O (configuration not stated)	.	26	.	.	.
COc1ccc(OC)c(CNC(=O)C2CCN(S(=O)(=O)N3CCCC3)CC2)c1	.	.	.	.	.
CSc1ncc(Cl)c(C(=O)Nc2ccc(NC(C)=O)cc2)n1	.	.	.	.	.
COC(=O)c1cn(C(=O)c2ccc(Br)o2)c2ccccc12	.	25.2	.	.	.
COc1ccc(C(=S)N2CCN(c3ccccc3C)CC2)cc1OC	.	.	.	.	.
Cc1cccc(C(O)c2ncc(-c3ccccc3F)[nH]2)c1C (configuration not stated)	.	30	.	.	/
CCNS(=O)(=O)c1ccc(CCC(=O)N2CCCC2)cc1	.	.	.	.	.
CCN1CCN(c2c(C=O)c(Cl)nc3ccc(OC)cc23)CC1	.	.	.	.	.
Cn1c(SCC(=O)NC2CCCCC2)nc2c(c1=O)SCC2	.	.	.	.	.
CCOC(=O)N1CCN(C(=O)CNC(=O)c2ccc(Br)cc2)CC1	.	27	.	.	.
Cc1ccccc1CN1CCNC(=O)C1CC(=O)NCCN1CCCCC1=O (configuration not stated)	.	.	.	.	.

Assay outcomes from PubChem BioAssay.
